The text below walks through data of ChEMBL document CHEMBL1128347, “Non-peptidic inhibitors of human leukocyte elastase. 4. Design, synthesis, and in vitro and in vivo activity of a series of beta-carbolinone-containing trifluoromethyl ketones” (J Med Chem, 1995).

SMILES strings stand for the structures.

One test deals with T1, Neutrophil elastase (Homo sapiens, UniProt P08246).
T1 sequence (P08246 whole entry): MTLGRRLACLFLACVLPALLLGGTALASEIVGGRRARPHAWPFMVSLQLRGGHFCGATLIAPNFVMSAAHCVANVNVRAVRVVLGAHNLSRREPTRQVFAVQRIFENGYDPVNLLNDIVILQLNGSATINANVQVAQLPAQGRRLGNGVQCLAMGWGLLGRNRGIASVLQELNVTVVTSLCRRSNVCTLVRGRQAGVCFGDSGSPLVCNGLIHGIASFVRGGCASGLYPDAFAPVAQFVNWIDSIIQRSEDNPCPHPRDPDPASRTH
The test is described as follows: In vitro inhibitory activity against human leukocyte elastase (HLE) mediated hydrolysis of the synthetic substrate MeO-Suc-Ala-Ala-Pro-Val-pNA.

The nature of test [1]: Ratio of the Ki value towards bovine chymotrypsin to that of HLE. In short, it runs like this:
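Selectivity ratio computed as Ki against bovine pancreatic chymotrypsin divided by Ki against human leukocyte elastase. The elastase Ki came from inhibition of enzyme-catalysed hydrolysis of the chromogenic substrate MeOSuc-Ala-Ala-Pro-Val-pNA.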

Test [2] deals with T2, Chymotrypsinogen A (Bos taurus, UniProt P00766). Kind of test: Inhibitory activity against bovine chymotrypsin.
The target of test [3] is T2, Chymotrypsinogen A. Kind of test: Inhibitory activity against bovine chymotrypsin; No inhibition at the highest concentration tested (>150 uM).
In a further test the target is T3, Serine protease 1 (Bos taurus, UniProt P00760).
T3 sequence (P00760 whole entry): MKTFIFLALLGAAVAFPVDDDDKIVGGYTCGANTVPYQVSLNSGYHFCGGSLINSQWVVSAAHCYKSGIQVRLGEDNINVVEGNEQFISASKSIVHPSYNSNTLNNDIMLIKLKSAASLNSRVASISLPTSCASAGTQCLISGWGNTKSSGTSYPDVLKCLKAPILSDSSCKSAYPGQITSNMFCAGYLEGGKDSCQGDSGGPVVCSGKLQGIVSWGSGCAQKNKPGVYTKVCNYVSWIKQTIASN
Kind of test: Inhibitory activity against bovine trypsin; No inhibition at the highest concentration tested (400 uM).

A further test has as its target Prothrombin (Homo sapiens, UniProt P00734). The test is described as follows: Inhibitory activity against human thrombin mediated hydrolysis of the synthetic substrate […]; No inhibition at the highest concentration tested (400 uM).
A further test deals with T4, Cathepsin G (Homo sapiens, UniProt P08311).
T4 sequence (P08311 whole entry): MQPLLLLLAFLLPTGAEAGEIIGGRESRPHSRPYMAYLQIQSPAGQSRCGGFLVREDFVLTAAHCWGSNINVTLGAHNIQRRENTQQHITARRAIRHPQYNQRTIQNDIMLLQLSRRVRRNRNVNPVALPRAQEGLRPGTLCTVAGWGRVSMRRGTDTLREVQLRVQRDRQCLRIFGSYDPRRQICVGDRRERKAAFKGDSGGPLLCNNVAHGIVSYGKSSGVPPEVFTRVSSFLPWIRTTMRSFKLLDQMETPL
The test is described as follows: Inhibitory activity against human cathepsin G.

Another test deals with T5, Papain (Carica papaya, UniProt P00784).
T5 sequence (P00784 whole entry): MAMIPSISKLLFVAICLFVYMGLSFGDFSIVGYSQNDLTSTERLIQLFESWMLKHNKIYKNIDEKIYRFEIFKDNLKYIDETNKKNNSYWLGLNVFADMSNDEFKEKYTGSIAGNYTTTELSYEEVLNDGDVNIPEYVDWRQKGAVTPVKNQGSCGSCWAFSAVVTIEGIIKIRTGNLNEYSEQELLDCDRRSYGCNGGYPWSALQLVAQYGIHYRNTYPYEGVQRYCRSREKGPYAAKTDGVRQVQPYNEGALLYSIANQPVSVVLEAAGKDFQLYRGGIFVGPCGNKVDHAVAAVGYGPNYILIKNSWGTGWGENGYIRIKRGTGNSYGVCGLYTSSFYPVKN
The test is described as follows: Inhibitory activity against papain; No inhibition at the highest concentration tested (400 uM).

The target of test [4] is T6, Angiotensin-converting enzyme (Oryctolagus cuniculus, UniProt P12822).
T6 sequence (P12822 whole entry): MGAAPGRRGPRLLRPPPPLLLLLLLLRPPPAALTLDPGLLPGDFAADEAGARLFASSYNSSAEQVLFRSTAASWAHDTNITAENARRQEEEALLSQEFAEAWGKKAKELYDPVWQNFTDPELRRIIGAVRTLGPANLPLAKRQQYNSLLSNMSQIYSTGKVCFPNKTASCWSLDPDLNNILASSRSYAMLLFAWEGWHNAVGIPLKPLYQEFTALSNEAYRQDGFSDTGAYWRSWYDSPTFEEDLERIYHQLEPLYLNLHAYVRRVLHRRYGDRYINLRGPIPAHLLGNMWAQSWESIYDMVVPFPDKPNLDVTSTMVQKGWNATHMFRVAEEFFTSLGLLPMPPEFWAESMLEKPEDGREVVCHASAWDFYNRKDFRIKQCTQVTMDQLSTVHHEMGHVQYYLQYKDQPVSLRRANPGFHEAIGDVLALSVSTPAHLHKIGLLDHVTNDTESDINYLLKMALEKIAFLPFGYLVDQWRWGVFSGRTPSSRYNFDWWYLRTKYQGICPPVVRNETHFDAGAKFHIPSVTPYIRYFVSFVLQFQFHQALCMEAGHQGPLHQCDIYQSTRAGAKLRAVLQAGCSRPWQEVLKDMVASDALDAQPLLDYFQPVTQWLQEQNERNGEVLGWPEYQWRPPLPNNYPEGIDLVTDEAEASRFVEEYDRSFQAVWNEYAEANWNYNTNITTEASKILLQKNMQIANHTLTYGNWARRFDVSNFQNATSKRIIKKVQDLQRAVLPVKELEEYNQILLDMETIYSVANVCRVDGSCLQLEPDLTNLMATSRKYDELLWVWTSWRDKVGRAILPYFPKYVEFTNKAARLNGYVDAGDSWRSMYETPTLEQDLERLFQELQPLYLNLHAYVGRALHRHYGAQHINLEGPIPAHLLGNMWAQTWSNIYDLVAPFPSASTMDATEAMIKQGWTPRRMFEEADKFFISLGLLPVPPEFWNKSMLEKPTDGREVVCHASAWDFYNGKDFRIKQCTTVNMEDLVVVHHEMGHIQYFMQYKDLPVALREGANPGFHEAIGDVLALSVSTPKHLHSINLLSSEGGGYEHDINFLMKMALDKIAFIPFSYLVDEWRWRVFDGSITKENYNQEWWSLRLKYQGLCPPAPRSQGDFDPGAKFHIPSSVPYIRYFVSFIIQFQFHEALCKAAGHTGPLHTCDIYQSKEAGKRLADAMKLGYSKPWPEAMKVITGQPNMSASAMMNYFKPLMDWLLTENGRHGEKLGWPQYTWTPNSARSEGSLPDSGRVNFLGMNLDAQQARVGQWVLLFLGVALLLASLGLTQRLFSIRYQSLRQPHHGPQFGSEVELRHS
Kind of test: Inhibitory activity against rabbit Angiotensin I converting enzyme.

For another test, the target named is Acetylcholinesterase (Electrophorus electricus, UniProt O42275). Kind of test: Inhibitory activity against electric eel Acetylcholinesterase; No inhibition at the highest concentration tested (400 uM).
Chain of Acetylcholinesterase (O42275 whole entry): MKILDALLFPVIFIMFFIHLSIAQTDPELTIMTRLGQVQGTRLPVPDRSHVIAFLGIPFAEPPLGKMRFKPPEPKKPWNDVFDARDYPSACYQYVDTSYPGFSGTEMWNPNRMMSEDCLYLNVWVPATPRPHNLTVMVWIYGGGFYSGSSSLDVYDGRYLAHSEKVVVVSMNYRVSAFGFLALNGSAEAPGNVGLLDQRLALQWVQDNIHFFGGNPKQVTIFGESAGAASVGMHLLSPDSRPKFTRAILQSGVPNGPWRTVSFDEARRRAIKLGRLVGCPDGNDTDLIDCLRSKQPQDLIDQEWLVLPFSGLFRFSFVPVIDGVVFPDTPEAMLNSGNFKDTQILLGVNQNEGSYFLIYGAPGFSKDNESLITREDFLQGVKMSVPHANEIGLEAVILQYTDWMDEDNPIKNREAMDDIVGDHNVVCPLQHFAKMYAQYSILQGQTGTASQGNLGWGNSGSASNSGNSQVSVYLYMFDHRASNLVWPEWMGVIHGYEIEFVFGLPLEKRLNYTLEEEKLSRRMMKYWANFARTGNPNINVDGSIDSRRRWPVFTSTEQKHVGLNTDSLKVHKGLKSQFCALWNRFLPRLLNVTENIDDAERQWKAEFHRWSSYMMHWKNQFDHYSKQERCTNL

By Ki is commonly meant the equilibrium dissociation constant of an inhibitor or competing ligand from its target. Low readings indicate tighter binding, high ones weaker binding. For the compound `COP(=O)(OC)c1cccc2c3cc(-c4ccccc4)n(CC(=O)NC(C(=O)C(F)(F)F)C(C)C)c(O)c-3nc12` (configuration not stated), the figures for the inhibition constant (Ki) on Neutrophil elastase and at Chymotrypsinogen A [2] were 52 nM and 26000 nM, respectively. Besides, the Ratio in [1] turned out to be 500.
As for `CC(C)C(NC(=O)Cn1c(-c2ccccc2)cc2c3ccccc3nc-2c1O)C(=O)C(F)(F)F` (configuration not stated), the Ki turned out to be 6.1 nM at Neutrophil elastase and 430 nM at Chymotrypsinogen A [2]. Further, the Ratio in [1] was 70.
`CC(C)C(NC(=O)Cn1c(-c2ccccc2)cc2c3cccc(C=O)c3nc-2c1O)C(=O)C(F)(F)F` (configuration not stated) had a Ki at Neutrophil elastase of 4.9 nM.
Take `CCOC(=O)c1cccc2c3ccn(CC(=O)NC(C(=O)C(F)(F)F)C(C)C)c(O)c-3nc12` (configuration not stated): on Neutrophil elastase, the affinity, expressed as Ki, was 2500 nM.
The same measure, in the same setting: the result for `CC(C)C(NC(=O)Cn1ccc2c3cc(Cl)ccc3nc-2c1O)C(=O)C(F)(F)F` (configuration not stated) reads 210 nM.
On to `CC(C)C(NC(=O)Cn1ccc2c3ccccc3nc-2c1O)C(=O)C(F)(F)F` (configuration not stated), for which the values for the Ki on Neutrophil elastase and at Chymotrypsinogen A [3] were 290 nM and “No inhibition”, respectively.
On to `CC(C)c1cc2c3ccccc3nc-2c(O)n1CC(=O)NC(C(=O)C(F)(F)F)C(C)C` (configuration not stated), for which the inhibition constant Ki at Neutrophil elastase was 54 nM; on Chymotrypsinogen A [2], 1100 nM. Besides, the Ratio in [1] was found to be 20.
On Neutrophil elastase, `CC(C)C(NC(=O)Cn1c(-c2ccccc2)cc2c3cccc(O)c3nc-2c1O)C(=O)C(F)(F)F` (configuration not stated) returned a Ki of 6.7 nM.
On Neutrophil elastase, `COP(=O)(OC)c1ccc2nc3c(O)n(CC(=O)NC(C(=O)C(F)(F)F)C(C)C)c(-c4ccccc4)cc-3c2c1` (configuration not stated) yielded a Ki of 9.6 nM.
On to `CC(C)C(NC(=O)Cn1ccc2c3ccc(C(=O)O)cc3nc-2c1O)C(=O)C(F)(F)F` (configuration not stated), for which, on Neutrophil elastase, the affinity, expressed as Ki, was 510 nM.
Still for that read-out and setting: for `COC(=O)c1cccc2c3cc(-c4ccccc4)n(CC(=O)NC(C(=O)C(F)(F)F)C(C)C)c(O)c-3nc12` (configuration not stated) the value was 130 nM.
In the case of `CC(C)C(NC(=O)Cn1c(-c2ccccc2)cc2c3cccc(OS(C)(=O)=O)c3nc-2c1O)C(=O)C(F)(F)F` (configuration not stated), affinity on Neutrophil elastase was put at a Ki of 15 nM. This Ki is about 8.7-fold lower than that of the compound before.
`CC(C)C(NC(=O)CN1CCc2c([nH]c3c(C(=O)O)cccc23)C1=O)C(=O)C(F)(F)F` (configuration not stated): the affinity on Neutrophil elastase, expressed as Ki, was 27 nM.
On the same count and under the same terms, the result for `COC(=O)Oc1cccc2c3cc(-c4ccccc4)n(CC(=O)NC(C(=O)C(F)(F)F)C(C)C)c(O)c-3nc12` (configuration not stated) reads 24 nM; that for `COc1ccc2nc3c(O)n(CC(=O)NC(C(=O)C(F)(F)F)C(C)C)ccc-3c2c1` (configuration not stated), 350 nM.
Take `CC(C)C(NC(=O)Cn1c(-c2ccccc2)cc2c3cccc(C(=O)O)c3nc-2c1O)C(=O)C(F)(F)F` (configuration not stated): on Chymotrypsinogen A [2], affinity was put at a Ki of 43000 nM.
In the case of `CC(C)C(NC(=O)CN1CCc2c([nH]c3ccc(Cl)cc23)C1=O)C(=O)C(F)(F)F` (configuration not stated), affinity at Neutrophil elastase was put at a Ki of 1000 nM. This counts as single-digit micromolar.
The compound `COc1cccc2c3cc(-c4ccccc4)n(CC(=O)NC(C(=O)C(F)(F)F)C(C)C)c(O)c-3nc12` (configuration not stated) gave a Ki at Neutrophil elastase of 17 nM.
At Neutrophil elastase, `CC(C)C(NC(=O)CN1CCc2c([nH]c3ccccc23)C1=O)C(=O)C(F)(F)F` (configuration not stated) displayed a Ki of 1100 nM.
Regarding `CC(C)C(NC(=O)Cn1ccc2c3cccc(C(N)=O)c3nc-2c1O)C(=O)C(F)(F)F` (configuration not stated), the Ki on Neutrophil elastase turned out to be 730 nM.
Take `CC(C)C(NC(=O)Cn1c(-c2ccccc2)cc2c3cccc(C#N)c3nc-2c1O)C(=O)C(F)(F)F` (configuration not stated): the values for the Ki at Neutrophil elastase and at Chymotrypsinogen A [2] were 6.6 nM and 180 nM, respectively. In addition, the Ratio in [1] was found to be 27.
In turn, `COc1ccc2[nH]c3c(c2c1)CCN(CC(=O)NC(C(=O)C(F)(F)F)C(C)C)C3=O` (configuration not stated) gave a Ki on Neutrophil elastase of 1100 nM.
`CC(C)c1cc2c3cccc(C(=O)O)c3nc-2c(O)n1CC(=O)NC(C(=O)C(F)(F)F)C(C)C` (configuration not stated) yielded a Ki at Neutrophil elastase of 19 nM. This Ki is about 58-fold lower than that of the compound before.
On Neutrophil elastase, `CC(C)c1cc2c3cccc(C#N)c3nc-2c(O)n1CC(=O)NC(C(=O)C(F)(F)F)C(C)C` (configuration not stated) came in with a Ki of 28 nM.
On the same count and under the same terms, the result for `CCOC(=O)c1ccc2c3ccn(CC(=O)NC(C(=O)C(F)(F)F)C(C)C)c(O)c-3nc2c1` (configuration not stated) reads 340 nM.
Turning to `CC(C)C(NC(=O)Cn1ccc2c3cccc(C(=O)O)c3nc-2c1O)C(=O)C(F)(F)F` (configuration not stated), the Ki entry at Serine protease 1 is “No inhibition”; on Neutrophil elastase it was 22 nM; at Prothrombin, “No inhibition”; on Chymotrypsinogen A [3], “No inhibition”; at Cathepsin G it was 130000 nM; at Papain, “No inhibition”. The Ki in test [4] is 94000 nM; on Acetylcholinesterase it was “No inhibition”.
